Source: ChEMBL document CHEMBL1125193, “3-(5-Alkyl-4-hydroxy-3-methoxy-1-naphthalenyl)-2-methyl-2-propenoic acids as orally active inhibitors of IL-1 generation” (J Med Chem, 1991)

Legend:
[1] = test system: Rattus norvegicus; test: Percent inhibition was measured on untreated rat paw at a dose of 25 mg/kg; assay type: functional
In short: (§1)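 Rat adjuvant arthritis. Compound given orally once daily from first day of adjuvant treatment at 12.5-100 mg/kg. Adjuvant-untreated paw swelling measured by plethysmometer on day 15; inhibition versus control. Mean ± SEM of 6-10 animals.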

[2] = test system: Rattus norvegicus; test: Percent inhibition was measured on untreated rat paw at a dose of 50 mg/kg; assay type: functional; in short: as §1
[3] = test system: Rattus norvegicus; test: Percent swelling was measured on untreated rat paw at a dose of 12.5 mg/kg; assay type: functional; in short: as §1
[4] = test system: Rattus norvegicus; test: Percent inhibition was measured on untreated rat paw at a dose of 100 mg/kg; assay type: functional; in short: as §1
[5] = test system: Rattus norvegicus; test: Percent inhibition was measured in vivo by air pouch model on five rats by oral administration at 200 uM; assay type: functional
In short: (§2)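 Rat CMC-LPS air-pouch model, 5 rats per group. Compound given orally in 0.5% methyl cellulose 2 h before LPS at 200, 50 or 25 mg/kg. Exudate collected 4 h after LPS; extra- and intracellular IL-1 by LAF assay against recombinant human IL-1α standard.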

[6] = test system: Rattus norvegicus; test: Percent swelling was measured on untreated rat paw at a dose of 50 mg/kg; assay type: functional; in short: as §1
[7] = species: Homo sapiens; test: Concentration to inhibit human monocyte in blood (IL 1 Generation); assay type: functional
In short: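 Human monocytes stimulated with LPS ± compound; IL-1 by LAF assay, quantified against a recombinant human IL-1 standard curve. IC50 by least-squares method, mean of two or more experiments.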

[8] = test system: Rattus norvegicus; test: Percent inhibition was measured in vivo by air pouch model on five rats by oral administration at 25 uM; assay type: functional; conditions: in the assay text read “25 mg/kg” for “25 uM”; in short: as §2
[9] = test system: Rattus norvegicus; test: Percent inhibition was measured in vivo by air pouch model on five rats by oral administration at 50 uM; assay type: functional; conditions: in the assay text read “50 mg/kg” for “50 uM”; in short: as §2
[10] = Half life was measured as time taken to reach the half of the initial dose in the blood after oral administration to male F344 rats; assay type: ADME, organism-based; conditions: F344, rat
In short: (§3)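 Plasma half-life after a single oral dose of 50 mg/kg to male F344 rats; mean ± SEM, 2-3 rats per compound.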

[11] = test system: Rattus norvegicus; test: Percent swelling was measured on untreated rat paw at a dose of 100 mg/kg; assay type: functional; in short: as §1
[12] = C6h was measured as concentration obtained after 6 hr of oral administration in air pouch exudate after oral administration to male F344 rats; assay type: ADME, organism-based; conditions: F344, rat, read-out: C6h
In short: (§4)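 Male F344 rats given 50 mg/kg orally; drug measured in air-pouch exudate, with concentration at 6 h post-dose and exudate half-life derived; mean ± SEM of 5 rats.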

[13] = Area under curve was measured from the graph obtained from concentration Vs time after oral administration to male F344 rats; assay type: ADME, organism-based; conditions: F344, rat, in vivo
In short: (§5)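 Plasma AUC over 0-4 h from concentration-time course after a single oral dose of 50 mg/kg to male F344 rats; mean ± SEM, 2-3 rats per compound.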

[14] = species: Rattus norvegicus; test: Concentration to inhibit rat macrophase […] (IL 1 Generation); assay type: functional
In short: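 Rat (Fisher) peritoneal macrophages elicited by i.p. 2.5% glycogen and harvested after 4 days. Adherent cells (0.5 × 10^6/well, RPMI 1640 + 1% heat-inactivated normal rat serum, 1.5 h at 37 °C) cultured 4 h with LPS 1 ng/mL ± compound. Intracellular IL-1 by LAF assay against recombinant human IL-1α standard; IC50 by least squares, mean of duplicates.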

[15] = test system: Rattus norvegicus; test: Percent inhibition was measured on untreated rat paw at a dose of 12.5 mg/kg; assay type: functional; in short: as §1
[16] = test system: Rattus norvegicus; test: Percent swelling was measured on untreated rat paw at a dose of 25 mg/kg; assay type: functional; in short: as §1
[17] = test system: Rattus norvegicus; test: Percent inhibition was measured by in vivo by air pouch model on five rats by local administration at 100 uM; assay type: functional
In short: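 Rat CMC-LPS air-pouch model, 5 rats per group. Compound dissolved in 5% EtOH-RPMI 1640 with 30% heat-inactivated autologous serum, given locally to 100 μM final exudate concentration at 30 min before and just before LPS. Exudate collected 4 h after LPS; IL-1 by LAF assay against recombinant human IL-1α standard.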

[18] = Half life was measured as time taken to reach the half of the initial dose in air pouch exudate after oral administration to male F344 rats; assay type: ADME, organism-based; conditions: F344, rat; in short: as §4
[19] = Half life was measured as time taken to reach the half of the initial dose in the blood; assay type: ADME, tissue-based; in short: as §3
[20] = Area under curve was measured from the graph obtained from concentration Vs time; assay type: ADME; in short: as §5
[21] = Half life was measured as time taken to reach the half of the initial dose in air pouch exudate; assay type: ADME; in short: as §4
[22] = C6h was measured as concentration obtained after 6 hr of oral administration in air pouch exudate; assay type: ADME; conditions: read-out: C6h; in short: as §4
[23] = species: Rattus norvegicus; test: Percent inhibition was measured on untreated rat paw at different dosage forms; assay type: functional; in short: as §1
[24] = species: Rattus norvegicus; test: Percent swelling was measured on untreated rat paw at different dosage forms; assay type: functional; in short: as §1
[25] = in the assay text read “200 mg/kg” for “200 uM”
[26] = in the assay text read “at 200 mg/kg” for “at 200 uM”

SMILES | inhibition in vivo at 25 mg/kg [1] [%] | inhibition in vivo at 50 mg/kg [2] [%] | Swelling [3] [%] | inhibition in vivo at 100 mg/kg [4] [%] | Inhibition [5, 25] [%] | Swelling [6] [%] | IC50 [7] [nM] | Inhibition [9] [%] | half-life [10] [min] | Swelling [11] [%] | AUC [13] [µg·h/mL] | IC50 [14] [nM] | inhibition in vivo at 12.5 mg/kg [15] [%] | Swelling [16] [%] | Inhibition [17] [%] | Inhibition [5, 26] [%] | other results
CCc1cccc2c(/C=C(/C)C(=O)O)cc(OC)c(O)c12 | 34.1 | 38.8 | 44.1 | 51.4 | 91 | 33.8 | 3000 | 65 | 103 | 26.8 | 418 | 1400 | 20.1 | 36.4 | 94 | – | Inhibition [8]: 40%; concentration at 6 h [12]: 8760 ng/mL; half-life [18]: 249 min
CCc1cccc2c(/C=C(\C)C(=O)O)cc(OC)c(O)c12 | – | – | – | – | – | – | 4800 | – | 26.4 | – | 108 | 2000 | – | – | 85 | 36 | –
CCCc1cccc2c(/C=C(\C)C(=O)O)cc(OC)c(O)c12 | – | – | – | – | – | – | 1000 | 4 | 64.2 | – | 60.4 | 1000 | – | – | 91 | 67 | –
CCCc1cccc2c(/C=C(/C)C(=O)O)cc(OC)c(O)c12 | 8 | 46.6 | 45.8 | 53.6 | 86 | 29.5 | 1000 | 33 | – | 25.6 | – | 1100 | 17 | 50.8 | 87 | – | half-life [19]: 64.2 min; AUC [20]: 189 µg·h/mL; half-life [21]: 123 min; concentration at 6 h [22]: 1940 ng/mL
COc1ccc2c(c1)c(CC(=O)O)c(C)n2C(=O)c1ccc(Cl)cc1 [INDOMETHACIN] | – | – | – | – | – | – | – | – | – | – | – | – | – | – | – | – | Inhibition [23]: 47.8%; Swelling [24]: 28.8%
